The campaign covered roughly 27,000 compounds. About 250 (0.93%) were called active.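 How the source made its calls: active means mutant luminescence inhibited past about 50% while wild type luminescence and mutant growth stay under set limits (limit read from the data); inconclusive means mutant versus wild type luminescence inhibition gap past a set limit; inactive means the rest.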 The entries come from a sample that favours actives as a whole.
Experiment: GCN4-lacZ reporter reduction in eIF2B-epsilon mutant yeast, primary screen, S. cerevisiae, eIF2B-epsilon R284H, Beta-Glo luminescence (AID 688)
Conditions: growth inhibition: measured here: mutant yeast growth, toxicity, concentration not given here; inhibition: stronger effect = higher value, screened at 25 µM (by protocol)
Method in brief: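 System: Yeast eIF2B-epsilon R284H mutant carrying GCN4–beta-galactosidase fusion | Read-out basis: Percent inhibition, luminescence and growth | Compound: 25 µM single dose | Times: 16 h at 30 °C exposure | Measured by: Luminescence and A595 | Buffer or medium: YPD medium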

Row | Structure (SMILES) | growth inhibition [%] | inhibition
1 | Cc1nc2cc(NC(=O)NCc3ccccc3)ccc2o1 | -9.52 | -14.4% (inactive)
2 | O=C1c2ccncc2C(=O)N1C1CCCCC1 | 8.93 | 68.7% (active)
3 | COc1ccc(OC)c(NC(=O)CN2CCN(C(=O)c3ccco3)CC2)c1 | 18.5 | 17.4% (inactive)
4 | CCOC(=O)CSc1nnc(CNc2ccc(F)cc2)o1 | 3.45 | 19.4% (inactive)
5 | O=C(c1cccc2ccccc12)N1CCN(c2ccccc2F)CC1 | 10.7 | 8.17% (inactive)
6 | Cc1nc(NC(=O)CN(C)S(=O)(=O)c2ccc(Cl)cc2)sc1C | 5 | -24.3% (inactive)
7 | COc1ccc(Cl)cc1C(=O)Nc1ccc(N(C)C(C)=O)cc1 | 27.8 | 21.8% (inactive)
8 | COc1ccc(CNCCCO)cc1OC | 8.33 | -1.06% (inactive)
9 | CC1(C)CC(=O)C=C(NCCCNC2CCCCC2)C1 | 8.06 | 53.4% (active)
10 | O=c1c2ccccc2oc2nc3n(c(=O)c12)CCCS3 | 4 | 24.9% (inactive)
11 | COc1ccc(S(=O)(=O)N2CCCC(C(=O)N3CCN(C)CC3)C2)cc1C (configuration not stated) | 6.9 | -4.21% (inactive)
12 | Cc1ccc(S(=O)(=O)NCC(C)NS(C)(=O)=O)cc1 (configuration not stated) | 1.47 | -24.4% (inactive)
13 | OCCN1CCOCCOCCN(CCO)CCN(CCO)CC1 | -9.52 | 13.5% (inactive)
14 | COC(=O)C1=C(C)NC(=O)NC1/C=C/c1ccccc1 (configuration not stated) | -4.55 | 22.3% (inactive)
15 | Cc1cccc(NC(=O)C2CC(=O)OC23CCCC3)c1 (configuration not stated) | 11.5 | -11.9% (inactive)
16 | Cc1nn(C(C)CC(=O)O)c(C)c1C (configuration not stated) | – | 18.6% (inactive)
17 | Cc1cccc(NC(=O)/C(=C\c2ccco2)NC(=O)c2ccccc2)c1 | 10.8 | 15.4% (inactive)
18 | Cc1ccc(NC(=O)N2CCC(c3nc4c(nnn4Cc4c(F)cccc4Cl)c(=O)[nH]3)CC2)cc1 | 6.06 | 14.6% (inactive)
19 | O=c1[nH]c2c(c(=O)n1Cc1ccccc1)CCC2 | 10.8 | 17.1% (inactive)
20 | COC(=O)C1=C(C)Nc2ncnn2C1c1cccnc1 (configuration not stated) | 10 | 1.7% (inactive)
21 | O=P(O)(CP(=O)(c1ccccc1)c1ccccc1)c1ccccc1 | 3.57 | -14.4% (inactive)
22 | COc1ccccc1NC(=O)CC(NCCN(C)C)C(=O)O (configuration not stated) | 18.9 | 15.2% (inactive)
23 | O=C(O)CSCC(=O)Nc1cccc(C(F)(F)F)c1 | 12.1 | 21.9% (inactive)

Row | Structure (SMILES) | growth inhibition [%] | inhibition
24 | COc1ccc(CNC(=O)CCn2cccc2)cc1 | 33.3 | 18.8% (inactive)
25 | O=C(CSc1nnc(-c2cnccn2)n1Cc1ccco1)c1ccc(Cl)c(Cl)c1 | -22.6 | 4.49% (inactive)
26 | COc1ccc(C2CC(=O)C=C(NCC3CCCO3)C2)cc1 (configuration not stated) | 10.8 | 17.6% (inactive)
27 | CC(=O)Nc1ccc(NC(=O)CSCc2cnn(-c3ccccc3)c2-n2cccc2)cc1 | -16.7 | 13.1% (inactive)
28 | O=C(c1ccc2c(c1)OCO2)N1CCN(C(=O)c2ccco2)CC1 | 16.7 | 35.7% (inactive)
29 | COc1ccc(C2=NO[C@@H]3C(=O)N(Cc4ccccc4)C(=O)[C@H]23)cc1OC | 14.3 | 7.78% (inactive)
30 | O=C(NCc1ccccn1)c1cc(-c2ccccc2Cl)on1 | 9.09 | 8.32% (inactive)
31 | COc1ccc(C2C(C(C)=O)=C(O)C(=O)N2Cc2cccnc2)cc1 (configuration not stated) | – | -0.66% (inactive)
32 | Cc1cc(Oc2ccccc2)nc(N2CCOCC2)n1 | 5.41 | 12.4% (inactive)
33 | CCN(CC)CCNC(=O)CCCCCn1c(=O)[nH]c2cc(C(=O)OC)ccc2c1=O | 3.33 | 12.9% (inactive)
34 | CCC(=O)N(Cc1cc2cc(OC)ccc2[nH]c1=O)c1ccccc1C | 3.45 | 5.99% (inactive)
35 | CCC(C)NC(=O)CCCc1ccccc1 (configuration not stated) | -2.38 | 7.79% (inactive)
36 | Cc1nnc(SCC(=O)N2CCN(c3ccccc3)CC2)n1-c1ccccc1 | -9.52 | 1.9% (inactive)
37 | CS(=O)(=O)c1ccc2nc(NC(=O)C3C4C=CC(C4)C3C(=O)O)sc2c1 (configuration not stated) | -6.9 | 55.1% (active)
38 | CC(=O)NC(C)(C)C1CC=C(C)/C(=N\O)C1 (configuration not stated) | -23.8 | -13.5% (inactive)
39 | CCOC(=O)CSc1nncc2ccc(OC)c(OC)c12 | – | 50.1% (active)
40 | CCOC(=O)CSc1nccc(N(C)C)c1C#N | 12 | 24.8% (inactive)
41 | CCn1nccc1C(=O)Nc1ccc(Cl)c(Cl)c1 | -8.33 | 37.2% (inactive)
42 | COC(=O)C1=C(C(=O)OC)C2(OC1c1ccc(Br)cc1)C(=O)c1ccccc1C2=O (configuration not stated) | -26.3 | -2.75% (inactive)
43 | Cc1cccc(N2C(=O)c3cccnc3C2=O)c1 | -42.9 | 27.9% (inactive)
44 | C/C(=N\NS(=O)(=O)c1ccc(Br)cc1)c1cccs1 | 2.78 | 11% (inactive)
45 | CC(=O)Nc1ccc(S(=O)(=O)N2CCN(C3CCCCCCC3)CC2)cc1 | 9.09 | -9.55% (inactive)
46 | CCCNC(=O)NCc1ccc(N2CCCC2=O)cc1 | 12.5 | 10.8% (inactive)

Row | Structure (SMILES) | growth inhibition [%] | inhibition
47 | CCC(=O)c1ccc(OCC(O)CN2CC(C)OC(C)C2)cc1 (configuration not stated) | 4.55 | -8.08% (inactive)
48 | CCc1c(-c2ccccc2)nc(N)c(C#N)c1-c1cccs1 | -19.1 | 15.9% (inactive)
49 | Cc1cccc(C)c1NC(=O)CCCSc1nnc(-c2ccco2)n1-c1ccccc1 | 11.5 | -14.1% (inactive)
50 | Cc1ccc(-n2c(SCC(=O)Nc3ccc4c(c3)OCO4)nnc2-c2ccoc2C)cc1 | – | -19.2% (inactive)
51 | N=c1c2c3c(sc2ncn1CCCN1CCOCC1)CCCCC3 | 3.7 | 23% (inactive)
52 | COc1ccccc1-n1nnnc1S(=O)(=O)Cc1ccc(Cl)cc1 | -20.6 | 24.8% (inactive)
53 | CCn1c(=O)cc(O)c2ccccc21 | 11.1 | 2.94% (inactive)
54 | CCN(CC(=O)Nc1ccccc1OC)C(=O)Cn1cnc2ccccc2c1=O | -14.3 | 6.69% (inactive)
55 | Cc1ccc(-n2c(SCC(=O)Nc3ccc4c(c3)OCO4)nnc2-c2ccccn2)cc1 | -2.78 | -3.69% (inactive)
56 | CCCC(C)C(=O)Nc1ccc(NC(C)=O)cc1 (configuration not stated) | 2.78 | 11.4% (inactive)
57 | COc1ccc(-c2nnc(SCC(=O)c3ccc4c(c3)OCCO4)o2)cc1 | -27.1 | 9.99% (inactive)
58 | COCCNS(=O)(=O)c1cc(Br)ccc1OC | 9.09 | 18.4% (inactive)
59 | O=C(CCCn1c(=O)oc2ccccc21)Nc1cccnc1 | -21.7 | 22.3% (inactive)
60 | CCOCCn1c(C(C)C)nc2ccccc21 | – | -14.4% (inactive)
61 | CCOC(=O)c1cnc(SCC(=O)NCc2ccco2)nc1N | 5.17 | -10.3% (inactive)
62 | O=C(CS(=O)(=O)Cc1ccccc1)Nc1cccnc1 | – | 11.1% (inactive)
63 | Cc1cc(C)n(-c2cc(Oc3ccccc3)ncn2)n1 | -5.56 | 0% (inactive)
64 | CCn1nnc(NC(=O)c2cc(Cl)c(OC)c(Cl)c2)n1 | 18.5 | 17.4% (inactive)
65 | CC(C)COC(=O)c1ccc(NC(=O)C2C3C=CC(C3)C2C(=O)O)cc1 (configuration not stated) | 20.7 | 15.8% (inactive)
66 | Cc1cc(NC(=O)CCC2COc3ccccc3O2)no1 (configuration not stated) | – | -23.3% (inactive)
67 | CCOc1ccc(NC(=O)CN(C)CC(=O)Nc2cccc(Cl)c2C)cc1OCC | -23.8 | 30.2% (inactive)

Reference: PubChem BioAssay AID688 (PCMD, 2007)
